Experimental data as given in ChEMBL document CHEMBL1121423, “2,4-Dihydro-6-phenyl-1H-s-triazolo[4,3-a][1,4]benzoidiazepin-1-ones with antianxiety and antidepressant activity” (1980).

Columns and labels:
Assay type in all cases: functional
Mus musculus [1] = species on record: Mus musculus; assay: Effect on the antagonism of bicuculline-induced tonic-extensor convulsions (B); settings: Mus musculus; read-out: ED50
How it was run: (§1)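 Male albino CF-1 mice, 18-22 g. Compounds were dissolved or suspended in 0.25% aqueous methylcellulose and given intraperitoneally to groups of four or six mice per dose, at multiple dose levels. ED50 was calculated by the Spearman-Karber method.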

Mus musculus [2] = species on record: Mus musculus; assay: Effect of test compound on the potentiation of apomorphine-induced gnawing (AG) in aggregated mice; how it was run: as §1
Mus musculus [3] = species on record: Mus musculus; assay: Effect on the antagonism of oxotremorine-induced hypothermia (OX); how it was run: as §1
Mus musculus [4] = species on record: Mus musculus; assay: Effect on the antagonism of pentylenetetrazole-induced clonic convulsions (P)
Mus musculus [5] = species on record: Mus musculus; assay: Effect on the potentiation of yohimbine-induced toxicity (Y) in aggregated mice; how it was run: as §1
Mus musculus [6] = species on record: Mus musculus; assay: Effect on the potentiation of gamma-butyrolactone-induced sleep (gamma-B); how it was run: as §1
Mus musculus [7] = species on record: Mus musculus; assay: Effect on the prolongation of hypoxic survival time (HS); how it was run: as §1
Mus musculus [8] = species on record: Mus musculus; assay: Effect on the antagonism of nicotine-induced tonic-extensor convulsions (TE) in mice; settings: Mus musculus; read-out: ED50; how it was run: as §1
Mus musculus [9] = species on record: Mus musculus; assay: Effect on the antagonism of nicotine-induced death (D); settings: Mus musculus; read-out: ED50; how it was run: as §1

| SMILES | ED50 (Mus musculus [1]) [mg/kg] | ED50 (Mus musculus [2]) [mg/kg] | ED50 (Mus musculus [3]) [mg/kg] | ED50 (Mus musculus [4]) [mg/kg] | ED50 (Mus musculus [5]) [mg/kg] | ED50 (Mus musculus [6]) [mg/kg] | ED50 (Mus musculus [7]) [mg/kg] | ED50 (Mus musculus [8]) [mg/kg] | ED50 (Mus musculus [9]) [mg/kg] |
| --- | --- | --- | --- | --- | --- | --- | --- | --- | --- |
| CN1CCN(CCn2nc3n(c2=O)-c2ccc(Cl)cc2C(c2ccccc2Cl)=NC3)CC1 | 3.1 | > 25 | 12.5 | 0.3 | > 25 | 0.2 | 3.1 | – | – |
| CC(CN(C)C)Cn1nc2n(c1=O)-c1ccc(Cl)cc1C(c1ccccc1Cl)=NC2 (stereo not given) | 7 | > 50 | > 50 | – | > 50 | 2 | 40 | 1 | 1.1 |
| CN(C)CCn1nc2n(c1=O)-c1ccc(Cl)cc1C(c1ccccc1)=NC2 | 6 | > 100 | > 100 | 3.2 | > 100 | 5 | 30 | 0.89 | 1.4 |
| CCN(CC)CCn1nc2n(c1=O)-c1ccc(Cl)cc1C(c1ccccc1Cl)=NC2 | 0.7 | > 100 | > 100 | 0.45 | > 100 | 0.4 | 4 | 0.09 | 0.1 |
| CN(C)CCCN1c2ccccc2CCc2ccccc21 [IMIPRAMINE] | 21 | 1 | 1 | – | 4 | 18 | > 50 | 7 | 7 |
| CNCCCn1nc2n(c1=O)-c1ccc(Cl)cc1C(c1ccccc1Cl)=NC2 | > 50 | > 50 | > 50 | 14.9 | > 50 | 25 | 9 | 1.4 | 1.4 |
| CCN(CC)CCCCn1nc2n(c1=O)-c1ccc(Cl)cc1C(c1ccccc1Cl)=NC2 | > 12.5 | > 12.5 | 10.5 | 4.4 | > 12.5 | 12.5 | 7 | 0.8 | 0.8 |
| Oc1nnc2n1-c1ccc(Cl)cc1C(c1ccccc1)=NC2 | 40 | > 50 | > 50 | 5.6 | > 50 | 6 | > 50 | 1.4 | 1.6 |
| CN(C)Cc1nnc2n1-c1ccc(Cl)cc1C(c1ccccc1)=NC2 [ADINAZOLAM] | 0.7 | 5.3 | 5.3 | 0.9 | – | 1.6 | 5 | 0.11 | 0.13 |
| Oc1nnc2n1-c1ccc(Cl)cc1C(c1ccccc1Cl)=NC2 | 1 | > 50 | > 50 | 0.08 | > 50 | 0.4 | > 50 | 0.025 | 0.025 |
